Source: ChEMBL document CHEMBL1148625, “3-(1,1-dioxo-2H-(1,2,4)-benzothiadiazin-3-yl)-4-hydroxy-2(1H)-quinolinones, potent inhibitors of hepatitis C virus RNA-dependent RNA polymerase” (J Med Chem, 2006)
pIC50: −log10 of the molar value.

Tests used:
[1] = Clearance in Sprague-Dawley rat at 1.3 mg/kg, iv or 7.7 mg/kg, po; type: ADME, organism-based; conditions: in vivo
Outline: (§1)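 Single intravenous or oral doses given to Sprague-Dawley rats. Values are reported as means: Cmax (ng/mL), half-life (min), plasma clearance (mL/min/kg), steady-state volume of distribution (L/kg) and oral bioavailability F (%).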

[2] = Clearance in cynomolgus monkey at 1.8 mg/kg, iv or 1.6 mg/kg, po; type: ADME, organism-based, Macaca fascicularis; conditions: in vivo
Outline: (§2)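 Single-dose administration, given both intravenously and orally, to Sprague-Dawley rats, beagle dogs or cynomolgus monkeys. Plasma pharmacokinetic parameters are reported as means: Cmax in ng/mL, terminal half-life in min, clearance in mL/min/kg, steady-state volume of distribution in L/kg, and oral bioavailability F in %.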

[3] = Oral bioavailability in Sprague-Dawley rat at 1.3 mg/kg, iv or 7.7 mg/kg, po; type: ADME, organism-based; conditions: in vivo; outline: as §1
[4] = Oral bioavailability in Beagle dog at 0.9 mg/kg, iv or 1.1 mg/kg, po; type: ADME, organism-based, Canis lupus familiaris; conditions: in vivo
Outline: (§3)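 Single-dose study, with separate intravenous and oral administrations at the listed mg/kg. Plasma concentrations were followed over time, and mean values were derived for Cmax, T1/2, clearance (mL/min/kg), Vdss (L/kg) and oral bioavailability (%).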

[5] = Oral bioavailability in cynomolgus monkey at 1.8 mg/kg, iv or 1.6 mg/kg, po; type: ADME, organism-based, Macaca fascicularis; conditions: in vivo; outline: as §2
[6] = Volume of distribution in Sprague-Dawley rat at 1.3 mg/kg, iv or 7.7 mg/kg, po; type: ADME, organism-based; conditions: in vivo, read-out: Vdss; outline: as §1
[7] = Volume of distribution in Beagle dog at 0.9 mg/kg, iv or 1.1 mg/kg, po; type: ADME, organism-based, Canis lupus familiaris; conditions: in vivo, read-out: Vdss; outline: as §3
[8] = Volume of distribution in cynomolgus monkey at 1.8 mg/kg, iv or 1.6 mg/kg, po; type: ADME, organism-based, Macaca fascicularis; conditions: in vivo, read-out: Vdss; outline: as §2
[9] = Half life in Sprague-Dawley rat at 1.3 mg/kg, iv or 7.7 mg/kg, po; type: ADME, organism-based; conditions: in vivo; outline: as §1
[10] = Half life in Beagle dog at 0.9 mg/kg, iv or 1.1 mg/kg, po; type: ADME, organism-based, Canis lupus familiaris; conditions: in vivo; outline: as §3
[11] = Half life in cynomolgus monkey at 1.8 mg/kg, iv or 1.6 mg/kg, po; type: ADME, organism-based, Macaca fascicularis; conditions: in vivo; outline: as §2
[12] = molecular target: RNA-directed RNA polymerase (Hepacivirus hominis, UniProt O39930); test: Inhibitory activity against HCV delta 21 NS5B RNA polymerase by SPA assay; parameters: species or system Hepatitis C virus subtype 1b
[13] = molecular target: RNA-directed RNA polymerase (Hepacivirus hominis) (UniProt O39930); test: Inhibition of HCV RNA replication in Huh7 cells; type: functional, cell-based; conditions: Huh-7
Outline: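 Huh-7 subgenomic replicon cells were seeded at 3 × 10³/well in DMEM with 10% FCS, 1% NEAA and 1 mg/mL G418, and allowed 4 h to attach. Eleven 2.5-fold DMSO dilutions were added (final 10,000 to 1.0 nM) and cells incubated 40 h. Neo RNA was measured by TaqMan RT-PCR, normalised to cyclophilin against DMSO controls; n = 8 wells per dilution.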

[14] = Cmax in Sprague-Dawley rat at 1.3 mg/kg, iv or 7.7 mg/kg, po; type: ADME, organism-based; conditions: in vivo; outline: as §1
[15] = Cmax in Beagle dog at 0.9 mg/kg, iv or 1.1 mg/kg, po; type: ADME, organism-based, Canis lupus familiaris; conditions: in vivo; outline: as §3
[16] = Cmax in cynomolgus monkey at 1.8 mg/kg, iv or 1.6 mg/kg, po; type: ADME, organism-based, Macaca fascicularis; conditions: in vivo; outline: as §2
[17] = Clearance in Beagle dog at 0.9 mg/kg, iv or 1.1 mg/kg, po; conditions: in vivo
[18] = Clearance in Sprague-Dawley rat at 0.8 mg/kg, iv or 5.8 mg/kg, po; type: ADME, organism-based; conditions: in vivo
Outline: (§4)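 Single-dose pharmacokinetics in the named species, given iv and orally at the stated doses. Plasma Cmax, half-life, clearance, steady-state volume of distribution and oral bioavailability were reported as mean values.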

[19] = Clearance in Beagle dog at 0.8 mg/kg, iv or 1.8 mg/kg, po; type: ADME, organism-based, Canis lupus familiaris; conditions: in vivo; outline: as §2
[20] = Oral bioavailability in Sprague-Dawley rat at 0.8 mg/kg, iv or 5.8 mg/kg, po; type: ADME, organism-based; conditions: in vivo; outline: as §4
[21] = Oral bioavailability in Beagle dog at 0.8 mg/kg, iv or 1.8 mg/kg, po; type: ADME, organism-based, Canis lupus familiaris; conditions: in vivo; outline: as §2
[22] = Volume of distribution in Sprague-Dawley rat at 0.8 mg/kg, iv or 5.8 mg/kg, po; type: ADME, organism-based; conditions: in vivo, read-out: Vdss; outline: as §4
[23] = Volume of distribution in Beagle dog at 0.8 mg/kg, iv or 1.8 mg/kg, po; type: ADME, organism-based, Canis lupus familiaris; conditions: in vivo, read-out: Vdss; outline: as §2
[24] = Half life in Sprague-Dawley rat at 0.8 mg/kg, iv or 5.8 mg/kg, po; type: ADME, organism-based; conditions: in vivo; outline: as §4
[25] = Half life in Beagle dog at 0.8 mg/kg, iv or 1.8 mg/kg, po; type: ADME, organism-based, Canis lupus familiaris; conditions: in vivo; outline: as §2
[26] = Cmax in Beagle dog at 0.8 mg/kg, iv or 1.8 mg/kg, po; type: ADME, organism-based, Canis lupus familiaris; conditions: in vivo; outline: as §2

Chain of RNA-directed RNA polymerase (Hepacivirus hominis) (O39930 1-591): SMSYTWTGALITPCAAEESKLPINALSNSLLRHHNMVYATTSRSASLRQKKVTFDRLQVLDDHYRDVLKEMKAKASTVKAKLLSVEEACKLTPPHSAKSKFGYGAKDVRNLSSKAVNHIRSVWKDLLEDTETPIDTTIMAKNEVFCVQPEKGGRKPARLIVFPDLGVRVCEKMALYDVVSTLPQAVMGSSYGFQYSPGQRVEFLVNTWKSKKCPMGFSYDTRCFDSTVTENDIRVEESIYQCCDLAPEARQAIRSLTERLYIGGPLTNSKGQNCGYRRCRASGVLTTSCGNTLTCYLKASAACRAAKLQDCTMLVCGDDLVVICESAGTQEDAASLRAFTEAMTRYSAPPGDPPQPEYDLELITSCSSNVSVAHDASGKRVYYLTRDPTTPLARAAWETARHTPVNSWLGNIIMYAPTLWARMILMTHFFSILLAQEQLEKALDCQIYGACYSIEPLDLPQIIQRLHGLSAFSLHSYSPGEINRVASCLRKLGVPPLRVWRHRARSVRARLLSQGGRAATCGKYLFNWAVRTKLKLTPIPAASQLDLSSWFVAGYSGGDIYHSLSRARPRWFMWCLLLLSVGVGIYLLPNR
Chain of RNA-directed RNA polymerase (O39930 whole entry): as the sequence (O39930 1-591) above

Structure (SMILES): O=c1c(C2=NS(=O)(=O)c3ccccc3N2)c(O)c2ccccc2n1CCC1CC1
- clearance [1]: 1.7 mL/min/kg
- clearance [2]: 1.73 mL/min/kg
- bioavailability [3]: 78%
- bioavailability [4]: 100%
- bioavailability [5]: > 40%
- Vd [6]: 0.25 L/kg
- Vd [7]: 0.15 L/kg
- Vd [8]: 0.19 L/kg
- half-life [9]: 1.87 h
- half-life [10]: 4.82 h
- half-life [11]: 1.35 h
- pIC50 [12]: 7.89
- EC90 [13]: 808 nM
- Cmax [14]: 6460 ng/mL
- Cmax [15]: 5400 ng/mL
- Cmax [16]: 7920 ng/mL
- clearance [17]: 0.47 mL/min/kg

Structure (SMILES): CC(C)CCn1c(=O)c(C2=NS(=O)(=O)c3ccccc3N2)c(O)c2c(F)cccc21
- EC90 [13]: 2070 nM

Structure (SMILES): O=c1c(C2=NS(=O)(=O)c3ccccc3N2)c(O)c2ccccc2n1Cc1ccoc1
- pIC50 [12]: 7.57
- EC90 [13]: 2530 nM

Structure (SMILES): CC(C)CCn1c(=O)c(C2=NS(=O)(=O)c3ccccc3N2)c(O)c2cc(F)ccc21
- EC90 [13]: 4950 nM

Structure (SMILES): CCOC(=O)CNc1ccc2c(c1)c(O)c(C1=NS(=O)(=O)c3ccccc3N1)c(=O)n2CCC(C)C
- EC90 [13]: 998 nM

Structure (SMILES): CCCCn1c(=O)c(C2=NS(=O)(=O)c3ccccc3N2)c(O)c2ccccc21
- pIC50 [12]: 6.70
- EC90 [13]: 3760 nM

Structure (SMILES): CC(C)CCn1c(=O)c(C2=NS(=O)(=O)c3ccccc3N2)c(O)c2cc(NCC(=O)O)ccc21
- EC90 [13]: 9610 nM

Structure (SMILES): CC(C)CCn1c(=O)c(C2=NS(=O)(=O)c3ccccc3N2)c(O)c2cc(OCC#N)ccc21
- EC90 [13]: 1610 nM

Structure (SMILES): O=c1c(C2=NS(=O)(=O)c3ccccc3N2)c(O)c2ccccc2n1-c1ccccc1
- EC90 [13]: 1870 nM

Structure (SMILES): O=c1c(C2=NS(=O)(=O)c3ccccc3N2)c(O)c2ccccc2n1CC1CCC1
- EC90 [13]: 1190 nM

Structure (SMILES): CC(C)CCn1c(=O)c(C2=NS(=O)(=O)c3ccccc3N2)c(O)c2cc(Cl)ccc21
- pIC50 [12]: 7.37
- EC90 [13]: 3830 nM

Structure (SMILES): CC(C)(C)CCn1c(=O)c(C2=NS(=O)(=O)c3ccccc3N2)c(O)c2cc(NCCO)ccc21
- pIC50 [12]: 7.32
- EC90 [13]: 1440 nM

Structure (SMILES): CC(C)CCn1c(=O)c(C2=NS(=O)(=O)c3ccccc3N2)c(O)c2ccccc21
- clearance [18]: 10.1 mL/min/kg
- clearance [19]: 0.5 mL/min/kg
- bioavailability [20]: 70%
- bioavailability [21]: 89%
- Vd [22]: 0.44 L/kg
- Vd [23]: 0.53 L/kg
- half-life [24]: 0.607 h
- half-life [25]: 14.3 h
- EC90 [13]: 1420 nM
- Cmax [26]: 2230 ng/mL
